Experiments:
[1] = biological target: T1, Alpha-1D adrenergic receptor (Homo sapiens) (UniProt P25100); experiment: The binding affinity was evaluated on cloned human Alpha-1D adrenergic receptor expressed in chinese hamster ovary(CHO) cells by using [3H]-prazosin as radioligand.; format: cell-based
T1 sequence (whole entry): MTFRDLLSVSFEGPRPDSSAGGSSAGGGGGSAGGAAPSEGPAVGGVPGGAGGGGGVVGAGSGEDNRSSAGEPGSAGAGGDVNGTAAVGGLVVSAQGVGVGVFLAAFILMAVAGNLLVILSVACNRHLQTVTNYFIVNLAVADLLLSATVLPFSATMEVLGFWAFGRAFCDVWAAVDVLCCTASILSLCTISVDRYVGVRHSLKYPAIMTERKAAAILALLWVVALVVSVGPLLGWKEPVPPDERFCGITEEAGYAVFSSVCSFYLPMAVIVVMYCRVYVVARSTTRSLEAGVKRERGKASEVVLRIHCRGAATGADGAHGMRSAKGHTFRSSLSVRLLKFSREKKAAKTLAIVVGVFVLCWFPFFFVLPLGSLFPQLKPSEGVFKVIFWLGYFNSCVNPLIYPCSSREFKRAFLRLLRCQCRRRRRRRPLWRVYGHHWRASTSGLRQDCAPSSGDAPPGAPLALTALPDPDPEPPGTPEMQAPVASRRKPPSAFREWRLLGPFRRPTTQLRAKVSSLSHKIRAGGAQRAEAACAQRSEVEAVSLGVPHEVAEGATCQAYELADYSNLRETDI
Procedure, shortened: (§1)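 Membranes (30 μg protein) from CHO cells stably expressing each human α1 subtype, in 50 mM Tris-HCl pH 7.4. Incubated with 0.1–0.4 nM [3H]prazosin for 30 min at 25 °C, competitor 1 pM–10 μM. Nonspecific binding with 10 μM phentolamine. Ki by Cheng-Prusoff. 2–3 experiments in triplicate.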

[2] = biological target: T2, Alpha-1A adrenergic receptor (Homo sapiens) (UniProt P35348); experiment: The binding affinity was evaluated on cloned human Alpha-1A adrenergic receptor expressed in chinese hamster ovary(CHO) cells by using [3H]prazosin as radioligand.; format: cell-based; procedure, shortened: as §1
T2 sequence (whole entry): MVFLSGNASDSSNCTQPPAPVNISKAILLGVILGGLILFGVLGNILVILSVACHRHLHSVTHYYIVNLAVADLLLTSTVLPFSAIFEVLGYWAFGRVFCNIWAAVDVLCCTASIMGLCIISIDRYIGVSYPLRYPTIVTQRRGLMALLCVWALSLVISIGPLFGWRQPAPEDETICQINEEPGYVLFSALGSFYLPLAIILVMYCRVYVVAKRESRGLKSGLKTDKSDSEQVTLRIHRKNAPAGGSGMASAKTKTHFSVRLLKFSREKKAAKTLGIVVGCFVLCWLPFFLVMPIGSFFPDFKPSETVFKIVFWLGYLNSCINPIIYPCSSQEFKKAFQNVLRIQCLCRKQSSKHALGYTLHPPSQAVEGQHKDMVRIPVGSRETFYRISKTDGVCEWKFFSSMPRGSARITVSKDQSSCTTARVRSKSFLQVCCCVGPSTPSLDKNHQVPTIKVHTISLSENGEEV

[3] = biological target: T3, 5-hydroxytryptamine receptor 1A (Homo sapiens) (UniProt P08908); experiment: The binding affinity was evaluated on cloned human 5-hydroxytryptamine 1A receptor expressed in HeLa cells by using DPAT as radioligand.; format: cell-based
T3 sequence (whole entry): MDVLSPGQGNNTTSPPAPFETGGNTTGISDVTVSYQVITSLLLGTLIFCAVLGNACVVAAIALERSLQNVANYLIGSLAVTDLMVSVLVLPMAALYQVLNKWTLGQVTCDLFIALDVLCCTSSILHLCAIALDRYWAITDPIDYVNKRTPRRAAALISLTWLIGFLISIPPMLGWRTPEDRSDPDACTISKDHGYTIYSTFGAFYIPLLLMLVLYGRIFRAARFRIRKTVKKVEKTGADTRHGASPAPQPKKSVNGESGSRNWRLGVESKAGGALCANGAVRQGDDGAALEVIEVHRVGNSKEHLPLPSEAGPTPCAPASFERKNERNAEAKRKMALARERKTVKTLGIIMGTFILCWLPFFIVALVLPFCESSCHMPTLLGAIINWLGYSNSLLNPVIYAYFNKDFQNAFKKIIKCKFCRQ
Procedure, shortened: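 Membranes from HeLa cells stably expressing human 5-HT1A, in 50 mM Tris-HCl pH 7.4, 2.5 mM MgCl2, 10 μM pargyline. Nonspecific binding with 10 μM 5-HT. Filtration. Ki by Cheng-Prusoff. 2–3 experiments in triplicate.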

[4] = biological target: T4, Alpha-1D adrenergic receptor (Rattus norvegicus) (UniProt P23944); experiment: Antagonist affinity was expressed as apparent pKb at Alpha-1D adrenergic receptor on isolated rat thoracic aorta (Alpha-1D); format: functional, tissue-based
T4 sequence (whole entry): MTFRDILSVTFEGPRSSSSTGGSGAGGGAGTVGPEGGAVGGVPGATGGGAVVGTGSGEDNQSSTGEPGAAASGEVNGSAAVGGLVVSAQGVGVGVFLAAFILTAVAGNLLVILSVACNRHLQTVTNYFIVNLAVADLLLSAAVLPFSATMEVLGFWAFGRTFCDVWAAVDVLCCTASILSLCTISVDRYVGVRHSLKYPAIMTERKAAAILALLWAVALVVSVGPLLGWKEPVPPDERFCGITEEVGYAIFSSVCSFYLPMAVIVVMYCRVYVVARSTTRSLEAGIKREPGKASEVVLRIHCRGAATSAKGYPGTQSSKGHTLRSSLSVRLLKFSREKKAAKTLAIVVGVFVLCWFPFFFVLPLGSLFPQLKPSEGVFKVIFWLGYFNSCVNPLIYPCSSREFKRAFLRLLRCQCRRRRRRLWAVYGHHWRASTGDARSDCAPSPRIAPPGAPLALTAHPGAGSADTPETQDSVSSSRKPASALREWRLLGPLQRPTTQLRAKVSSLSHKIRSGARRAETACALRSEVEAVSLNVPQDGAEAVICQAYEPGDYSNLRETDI
Procedure, shortened: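 Helicoidal strips of rat thoracic aorta at 1 g tension, with 0.1 μM cocaine and 1 μM propranolol. After ≥1 h equilibration, cumulative (–)-noradrenaline curves at 30-min intervals; the third served as control. Antagonist equilibrated 30 min before the fourth curve. Apparent pKb from log(DR−1) − log[B], 2–3 antagonist concentrations, each tested four times.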

[5] = biological target: 5-hydroxytryptamine receptor 2A (Rattus norvegicus) (UniProt P14842); experiment: The binding affinity was evaluated on 5-hydroxytryptamine 2A receptor expressed in rat cortex by using [3H]ketanserin as radioligand.
Procedure, shortened: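 Rat cerebral cortex membranes in Tris-HCl pH 7.4 with 10 μM pargyline and 0.1% ascorbic acid. Incubated 20 min at 37 °C with 0.7–1.3 nM [3H]ketanserin. Nonspecific binding with 2 μM ketanserin. Filtration and scintillation counting. Ki by Cheng-Prusoff. 2–3 experiments in triplicate.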

[6] = biological target: D(2) dopamine receptor (Rattus norvegicus) (UniProt P61169); experiment: The binding affinity was evaluated on Dopamine receptor D2 expressed in rat striatum by using [3H]spiperone as radioligand; format: tissue-based
Procedure, shortened: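 Rat striatum membranes in Tris-HCl with 10 μM pargyline, 0.1% ascorbic acid, 120 mM NaCl, 5 mM KCl, 2 mM CaCl2, 1 mM MgCl2. Incubated 15 min at 37 °C with 0.2–0.6 nM [3H]spiperone. Nonspecific binding with 1 μM (+)-butaclamol. Ki by Cheng-Prusoff. 2–3 experiments in triplicate.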

Sequence of 5-hydroxytryptamine receptor 2A (Rattus norvegicus) (P14842 whole entry): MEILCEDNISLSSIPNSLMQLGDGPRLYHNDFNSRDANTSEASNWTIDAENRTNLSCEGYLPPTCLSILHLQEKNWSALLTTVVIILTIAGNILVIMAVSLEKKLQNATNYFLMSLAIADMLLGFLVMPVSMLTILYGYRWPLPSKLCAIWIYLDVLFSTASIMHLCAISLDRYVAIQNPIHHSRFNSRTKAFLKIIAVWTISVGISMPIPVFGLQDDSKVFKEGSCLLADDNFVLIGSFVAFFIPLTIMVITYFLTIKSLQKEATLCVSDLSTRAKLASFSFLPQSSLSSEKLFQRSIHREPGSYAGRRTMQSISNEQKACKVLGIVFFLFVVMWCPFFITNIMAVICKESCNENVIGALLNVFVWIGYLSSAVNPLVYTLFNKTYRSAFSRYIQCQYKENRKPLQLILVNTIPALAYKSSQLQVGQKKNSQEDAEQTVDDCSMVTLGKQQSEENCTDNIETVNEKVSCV
Sequence of D(2) dopamine receptor (Rattus norvegicus) (P61169 whole entry): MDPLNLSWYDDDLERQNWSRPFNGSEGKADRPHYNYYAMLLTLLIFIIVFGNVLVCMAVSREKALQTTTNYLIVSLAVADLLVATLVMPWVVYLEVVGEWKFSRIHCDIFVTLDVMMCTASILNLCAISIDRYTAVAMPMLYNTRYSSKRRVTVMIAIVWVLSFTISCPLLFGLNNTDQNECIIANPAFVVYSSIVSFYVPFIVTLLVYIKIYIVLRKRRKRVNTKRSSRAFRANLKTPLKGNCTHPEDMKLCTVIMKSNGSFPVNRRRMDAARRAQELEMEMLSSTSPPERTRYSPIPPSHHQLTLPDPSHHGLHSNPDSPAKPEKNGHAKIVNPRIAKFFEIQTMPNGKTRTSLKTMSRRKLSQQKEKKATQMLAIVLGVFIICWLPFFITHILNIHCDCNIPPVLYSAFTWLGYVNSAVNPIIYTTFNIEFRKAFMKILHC

| Compound | pKi [1] | pKi [2] | pKi [3] | pKb [4] | pKi [5] | pKi [6] |
| --- | --- | --- | --- | --- | --- | --- |
| COc1cccc(OC)c1OCCNCCOc1ccccc1OCc1ccccc1 | 10.2 | 9.33 | 7.93 | 9.37 |  |  |
| COc1cccc(OC)c1OCCNCC1C(=O)c2ccccc2OC1c1ccccc1 (stereo not drawn) |  |  | 6.73 |  | 6.2 | < 6 |
| COc1cccc(OC)c1OCCNCC1Oc2ccccc2CC1c1ccccc1 (stereo in doubt; 7) | 7.28 | 8.49 | 6.84 | 7.46 | < 6 | < 6 |
